# Values without a mark were called inactive.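 Rule for the calls, unless noted: active = growth inhibition above 25% in both replicates, a cutoff set 3 SD above the mean; inconclusive = above 25% in only one replicate; inactive = the rest.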
# Assay: OD615 S. cerevisiae growth inhibition, permissive medium, pilot counter-assay, permissive growth control for S. cerevisiae lifespan shortening project (AID 705)
# Conditions: OD615, 24 h, at 10 µM, active compounds read high
# How it was run: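 Material: engineered DeaD yeast; Compound: one dose 10 µM, DMSO 0.25% final; Detection: absorbance (optical density) at 615 nm; Buffer or medium: permissive raffinose/galactose medium; Timing: 24 h exposure, 30 °C.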
row,SMILES,growth inhibition [%]
1,O=C(CNC(=O)Cn1ccc2ccccc2c1=O)NCCCN1CCN(c2cccc(Cl)c2)CC1,-15.3
2,COc1ccc(C(=O)Nc2ccccc2-c2nnn(CC(=O)NCc3ccco3)n2)cc1,-1.97
3,CC(=O)c1ccc(N2CCN(C(=O)c3ccc(NC(=O)C4CCCO4)cc3)CC2)cc1 (stereo not given),-23.3
4,CCOC(=O)N1CCN(c2nc(SC)nc3sc4c(c23)CC(C)(C)OC4)CC1,2.38
5,CCOc1ccc(-n2c(SCC(N)=O)nc3c(c2=O)SCC3)cc1,-1.29
6,CCn1cc(C(=O)NCc2cccnc2)c2cc(OC)c(OC)cc2c1=O,-18.3
7,Cc1ccc(C(=O)c2cn[nH]c2-c2cc(Cl)ccc2O)cc1,7.61
8,COCCn1c(=O)[nH]c2cc(C(=O)NCCN3CCN(c4ccccc4F)CC3)ccc2c1=O,0.575
9,C=CCOC(=O)CCCC(=O)NC1CCCCC1,-26.9
10,CCN1CCN(Cc2nc3c(c(=O)n(C)c(=O)n3C)n2CCCc2ccccc2)CC1,-5.05
11,c1cncc(CNc2c3c(nc4nnnn24)CCCC3)c1,-7.77
12,CCOc1ccc(-n2c(SCC(=O)Nc3ccc4c(c3)OCCO4)nc3c(c2=O)SCC3)cc1,-12.9
13,N#C/C(=C1\CCCN1)c1ccc2ccccc2n1,1.03
14,CN1CCCCc2c1[nH]c1ccccc1c2=O,8.28
15,CC(=O)Nc1cc(OC(=O)c2ccco2)cc(OC(=O)c2ccco2)c1,-22.3
16,O=C(Cn1nnc(-c2ccccc2NC(=O)c2ccccc2F)n1)NCc1ccco1,-7.91
17,CCCCC(NC(C)=O)c1nc2ccccc2n1CCCC (stereo not given),-16.8
18,NC1=C(c2ccc(F)cc2)C(=O)CS1,-17.2
19,COc1ccc(CNc2oc(COc3ccccc3)nc2C#N)cc1,-9.65
20,O=C(CCCOc1ccccc1)Nc1nnc(C2CCCO2)s1 (stereo not given),-23.6

row,SMILES,growth inhibition [%]
1,CCN(CC)S(=O)(=O)c1cc(Br)ccc1OC,9.34
2,COC(=O)c1cn(NC(=O)C2CCCCC2)c(=O)c2ccccc12,13.2
3,CC(C)Sc1nc(N)c2c3c(sc2n1)CN(C)CC3,-10.7
4,CCOC(=O)N1CCC(NC(=O)C(NC(=O)C2CCCCC2)C(C)C)CC1 (stereo not given),-6.95
5,CCOc1cc(C2C(C(=O)c3ccco3)=C(O)C(=O)N2CCc2ccccc2)ccc1O (stereo not given),-35.8
6,COc1cc2c(cc1OC)C(C(=O)Nc1cccc(C)n1)C(c1cccnc1)N(C)C2=O (stereo not given),8.34
7,CCCC(=O)Nc1cc(C)c(NC(=O)Cc2ccccc2)cn1,2.84
8,Cc1cccc(C)c1NC(=O)CSc1nnc([C@@H]2CCCN2C(=O)OC(C)(C)C)o1,-11.8
9,COc1cc(C2/C(=C(\O)c3cc(C)ccc3C)C(=O)C(=O)N2CCN(C)C)ccc1O (stereo not given),-21.2
10,Cc1cc(C)nc(NS(=O)(=O)c2ccc(NC(=O)c3cccs3)cc2)n1,-11.4
11,CC1CCCN(c2nc3c(c(=O)n(C)c(=O)n3C)n2Cc2ccccc2)C1 (stereo not given),-0.33
12,OCC1(c2cc(C(F)(F)F)n[nH]2)CCCCC1,5.65
13,Cn1cc(S(=O)(=O)CC(=O)Nc2ccc3c(c2)OCCO3)c2ccccc21,-14.9
14,S=c1nc(-c2ccccc2)n(CCN2CCOCC2)c2c1CCCC2,-2.79
15,Cc1cc(C)n(-c2cc(=O)n(C)c(=O)n2C)n1,1.39
16,CN(C)/C=N/c1c(C#N)cnn1-c1nc2ccccc2s1,-9.66
17,CC(C)N(C(=O)C1CC(=O)OC12CCCCC2)C(C)C (stereo not given),1.46
18,Cc1cccc(N2CCN(c3nc4ccccc4n4cnnc34)CC2)c1C,-11.7
19,Cc1ccc(C(=O)N2CCN(C)CC2)cc1S(=O)(=O)N1CCCCC1,0.05
20,Brc1cc(Br)c2ncnc(N3CCCCC3)c2c1,-2.35

# Assay: Restrictive medium S. cerevisiae growth inhibition, OD615, pilot screen of yeast lifespan reduction project, restrictive growth control (AID 706;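 active = growth inhibition above a set limit, 3 SD over mean compound inhibition, in both replicates, cut at about 43% in these data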;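 note: modified DeaD lifespan yeast strain shifted to restrictive glucose medium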)
# Conditions: OD615, 48 h, at 10 µM, active compounds read high
# How it was run: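 Buffer or medium: restrictive glucose medium (CSMM-D); test system: modified S. cerevisiae; doses: single dose of 10 µM compound final, 0.25% DMSO; schedule: 48 h compound exposure at 30 °C; detection: absorbance (optical density) measured at 615 nm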
row,SMILES,growth inhibition [%]
1,O=C(CNC(=O)Cn1ccc2ccccc2c1=O)NCCCN1CCN(c2cccc(Cl)c2)CC1,-5.33
2,COc1ccc(C(=O)Nc2ccccc2-c2nnn(CC(=O)NCc3ccco3)n2)cc1,10
3,CC(=O)c1ccc(N2CCN(C(=O)c3ccc(NC(=O)C4CCCO4)cc3)CC2)cc1 (stereo not given),-4.79
4,CCOC(=O)N1CCN(c2nc(SC)nc3sc4c(c23)CC(C)(C)OC4)CC1,-0.985
5,CCOc1ccc(-n2c(SCC(N)=O)nc3c(c2=O)SCC3)cc1,8.27
6,CCn1cc(C(=O)NCc2cccnc2)c2cc(OC)c(OC)cc2c1=O,-10
7,Cc1ccc(C(=O)c2cn[nH]c2-c2cc(Cl)ccc2O)cc1,1.2
8,COCCn1c(=O)[nH]c2cc(C(=O)NCCN3CCN(c4ccccc4F)CC3)ccc2c1=O,4.3
9,C=CCOC(=O)CCCC(=O)NC1CCCCC1,5.64
10,CCN1CCN(Cc2nc3c(c(=O)n(C)c(=O)n3C)n2CCCc2ccccc2)CC1,-8.71
11,c1cncc(CNc2c3c(nc4nnnn24)CCCC3)c1,-8.93
12,CCOc1ccc(-n2c(SCC(=O)Nc3ccc4c(c3)OCCO4)nc3c(c2=O)SCC3)cc1,-5.05
13,N#C/C(=C1\CCCN1)c1ccc2ccccc2n1,3.25
14,CN1CCCCc2c1[nH]c1ccccc1c2=O,2.2
15,CC(=O)Nc1cc(OC(=O)c2ccco2)cc(OC(=O)c2ccco2)c1,3.33
16,O=C(Cn1nnc(-c2ccccc2NC(=O)c2ccccc2F)n1)NCc1ccco1,-7.09
17,CCCCC(NC(C)=O)c1nc2ccccc2n1CCCC (stereo not given),-12.2
18,NC1=C(c2ccc(F)cc2)C(=O)CS1,4.04
19,COc1ccc(CNc2oc(COc3ccccc3)nc2C#N)cc1,-2.3
20,O=C(CCCOc1ccccc1)Nc1nnc(C2CCCO2)s1 (stereo not given),-3.93

row,SMILES,growth inhibition [%]
1,CCN(CC)S(=O)(=O)c1cc(Br)ccc1OC,-11.1
2,COC(=O)c1cn(NC(=O)C2CCCCC2)c(=O)c2ccccc12,6.18
3,CC(C)Sc1nc(N)c2c3c(sc2n1)CN(C)CC3,9.69
4,CCOC(=O)N1CCC(NC(=O)C(NC(=O)C2CCCCC2)C(C)C)CC1 (stereo not given),-2.83
5,CCOc1cc(C2C(C(=O)c3ccco3)=C(O)C(=O)N2CCc2ccccc2)ccc1O (stereo not given),-4.2
6,COc1cc2c(cc1OC)C(C(=O)Nc1cccc(C)n1)C(c1cccnc1)N(C)C2=O (stereo not given),-5.33
7,CCCC(=O)Nc1cc(C)c(NC(=O)Cc2ccccc2)cn1,6.81
8,Cc1cccc(C)c1NC(=O)CSc1nnc([C@@H]2CCCN2C(=O)OC(C)(C)C)o1,-6.59
9,COc1cc(C2/C(=C(\O)c3cc(C)ccc3C)C(=O)C(=O)N2CCN(C)C)ccc1O (stereo not given),-6.28
10,Cc1cc(C)nc(NS(=O)(=O)c2ccc(NC(=O)c3cccs3)cc2)n1,-2.39
11,CC1CCCN(c2nc3c(c(=O)n(C)c(=O)n3C)n2Cc2ccccc2)C1 (stereo not given),-3.24
12,OCC1(c2cc(C(F)(F)F)n[nH]2)CCCCC1,-0.23
13,Cn1cc(S(=O)(=O)CC(=O)Nc2ccc3c(c2)OCCO3)c2ccccc21,-1.21
14,S=c1nc(-c2ccccc2)n(CCN2CCOCC2)c2c1CCCC2,19.1
15,Cc1cc(C)n(-c2cc(=O)n(C)c(=O)n2C)n1,-9.85
16,CN(C)/C=N/c1c(C#N)cnn1-c1nc2ccccc2s1,6.79
17,CC(C)N(C(=O)C1CC(=O)OC12CCCCC2)C(C)C (stereo not given),3.32
18,Cc1cccc(N2CCN(c3nc4ccccc4n4cnnc34)CC2)c1C,-6.28
19,Cc1ccc(C(=O)N2CCN(C)CC2)cc1S(=O)(=O)N1CCCCC1,-11.5
20,Brc1cc(Br)c2ncnc(N3CCCCC3)c2c1,-19.5

# From PubChem BioAssay
